Source: ChEMBL document CHEMBL1158573, “Cytotoxic and NF-kappaB inhibitory constituents of Artocarpus rigida” (J Nat Prod, 2010)
Calls of active or inactive are those of the source. The rule behind the calls is not given here.

Columns and labels:
HT-29 = experiment: Cytotoxicity against human HT-29 cells after 3 days by SRB assay; assay type: functional; conditions: for EC50: HT-29, 72 h, read-out: ED50 (the source's name)
Procedure, shortened: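 HT-29 colon cancer cells, trypsinized and seeded in 96-well plates, treated with compounds in DMSO (DMSO as negative control). Incubated 3 days at 37 °C, 5% CO2, then fixed, 30 min at room temperature, washed, dried overnight, stained with sulforhodamine B. Dye solubilized in tris-base buffer, absorbance read at 515 nm. Cytotoxicity calculated versus DMSO control, reported as ED50 (μM). Paclitaxel as positive control.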

[1] = molecular target: T1, Nuclear factor NF-kappa-B p105 subunit (Homo sapiens) (UniProt P19838); experiment: Inhibition of NFkappa p50 isolated from nuclear extract of human HeLa cells assessed as blockade of binding to biotinylated consesus sequence by chemiluminescence assay; assay type: cell-free
T1 sequence (whole entry): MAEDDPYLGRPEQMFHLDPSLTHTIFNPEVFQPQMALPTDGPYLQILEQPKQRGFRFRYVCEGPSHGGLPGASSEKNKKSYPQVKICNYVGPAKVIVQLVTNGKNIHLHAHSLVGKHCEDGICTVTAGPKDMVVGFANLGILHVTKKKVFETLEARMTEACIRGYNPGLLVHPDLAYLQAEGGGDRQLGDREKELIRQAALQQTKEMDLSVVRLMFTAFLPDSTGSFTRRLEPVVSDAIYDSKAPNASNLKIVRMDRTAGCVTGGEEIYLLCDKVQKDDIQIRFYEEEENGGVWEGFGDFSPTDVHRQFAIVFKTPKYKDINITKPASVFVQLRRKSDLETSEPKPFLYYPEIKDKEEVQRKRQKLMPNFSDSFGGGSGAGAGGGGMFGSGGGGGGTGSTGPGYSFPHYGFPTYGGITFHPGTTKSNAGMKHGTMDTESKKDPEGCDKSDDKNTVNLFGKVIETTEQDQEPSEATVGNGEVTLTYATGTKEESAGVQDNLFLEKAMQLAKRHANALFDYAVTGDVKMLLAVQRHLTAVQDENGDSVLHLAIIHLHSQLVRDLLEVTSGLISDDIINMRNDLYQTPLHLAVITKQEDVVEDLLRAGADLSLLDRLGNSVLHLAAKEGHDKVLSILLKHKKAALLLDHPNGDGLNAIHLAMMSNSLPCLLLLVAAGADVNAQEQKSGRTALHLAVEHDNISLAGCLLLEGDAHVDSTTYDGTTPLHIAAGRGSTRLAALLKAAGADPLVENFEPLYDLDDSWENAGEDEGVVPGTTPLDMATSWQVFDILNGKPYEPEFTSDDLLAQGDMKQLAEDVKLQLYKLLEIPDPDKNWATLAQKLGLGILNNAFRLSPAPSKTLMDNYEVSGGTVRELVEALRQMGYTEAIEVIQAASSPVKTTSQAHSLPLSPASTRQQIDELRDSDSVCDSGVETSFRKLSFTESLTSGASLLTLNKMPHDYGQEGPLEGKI
Procedure, shortened: (§1)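 ELISA-format transcription factor assay. HeLa nuclear extract was treated with samples, and activated p50 or p65 bound to a biotinylated consensus sequence was detected by chemiluminescence on a plate reader. IC50 reported in μM.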

[2] = molecular target: Transcription factor p65 (Homo sapiens) (UniProt Q04206); experiment: Inhibition of NFkappa p65 isolated from nuclear extract of human HeLa cells assessed as blockade of binding to biotinylated consesus sequence by chemiluminescence assay; assay type: cell-free; procedure, shortened: as §1
Sequence of Transcription factor p65 (Homo sapiens) (Q04206 whole entry): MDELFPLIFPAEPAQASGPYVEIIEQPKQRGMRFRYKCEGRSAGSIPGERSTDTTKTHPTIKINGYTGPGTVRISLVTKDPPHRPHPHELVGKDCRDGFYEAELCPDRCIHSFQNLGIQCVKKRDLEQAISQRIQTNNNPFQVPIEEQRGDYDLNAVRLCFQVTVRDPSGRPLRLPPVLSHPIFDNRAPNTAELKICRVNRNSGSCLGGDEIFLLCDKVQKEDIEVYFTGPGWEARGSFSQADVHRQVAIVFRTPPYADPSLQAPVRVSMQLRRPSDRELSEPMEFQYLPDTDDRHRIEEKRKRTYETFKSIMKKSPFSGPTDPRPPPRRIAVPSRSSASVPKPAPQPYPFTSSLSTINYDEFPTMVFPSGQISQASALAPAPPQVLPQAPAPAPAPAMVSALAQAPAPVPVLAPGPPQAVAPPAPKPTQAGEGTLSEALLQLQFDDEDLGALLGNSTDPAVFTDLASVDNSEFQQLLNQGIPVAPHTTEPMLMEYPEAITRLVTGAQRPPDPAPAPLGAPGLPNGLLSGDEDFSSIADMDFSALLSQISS

C=C(C)c1cc2c(=O)c3c(O)c(CC=C(C)C)c(O)cc3oc2c2c1C(=O)C(O)=C(CC=C(C)C)C2=O [ARTORIGIDIN C]
EC50 (HT-29): > 10 µM

COc1cc(O)c2c(=O)c3cc4c5c(c(O)cc(O)c5c3oc2c1)OC4(C)C
Activity (HT-29): inactive
Activity [1]: inactive
Activity [2]: inactive

C=C(C)[C@H]1Cc2c(oc3c4c(cc(O)c3c2=O)OC(C)(C)C=C4)-c2c(O)cc(O)c(O)c21 [ARTOBILOXANTHONE]
EC50 (HT-29): > 10 µM

C[C@H]1[C@H](C)CC[C@]2(C(=O)O)CC[C@]3(C)C(=CC[C@@H]4[C@@]5(C)CC[C@H](O)C(C)(C)[C@@H]5CC[C@]43C)[C@H]12
Activity (HT-29): inactive
Activity [1]: inactive
Activity [2]: inactive

CC(=O)O[C@H]1C(=O)[C@@]2(C)[C@H]([C@H](OC(=O)c3ccccc3)[C@]3(O)C[C@H](OC(=O)[C@H](O)[C@@H](NC(=O)c4ccccc4)c4ccccc4)C(C)=C1C3(C)C)[C@]1(OC(C)=O)CO[C@@H]1C[C@@H]2O [PACLITAXEL]
EC50 (HT-29): 0.0001 µM

C=C(C)c1cc2c(=O)c3c(O)c(CC=C(C)C)c(O)cc3oc2c2c(O)c3c(c(O)c12)OC(C)(C)C=C3
Activity (HT-29): inactive
Activity [1]: inactive
Activity [2]: inactive

CC1(C)C=Cc2cc3c(cc2O1)Oc1cc(O)ccc1C(O)=C3 [ARTORISTILBENE]
EC50 (HT-29): 10.7 µM

C=C(C)[C@@H]1CC[C@]2(C(=O)O)CC[C@]3(C)[C@H](CC[C@@H]4[C@@]5(C)CC[C@H](O)C(C)(C)[C@@H]5CC[C@]43C)[C@@H]12
Activity (HT-29): inactive
Activity [1]: inactive
Activity [2]: inactive

CC(C)=CCc1c(O)cc2oc3c(cc4c5c(c(O)c(CC=C(C)C)c(O)c53)OC4(C)C)c(=O)c2c1O
Activity (HT-29): inactive
Activity [1]: inactive
Activity [2]: inactive
